In experiment [1] the test system is HUVECs. In words: Capillary-like tube formation assay, HUVECs on Matrigel. It is filed as cell-based, human. The settings on record: at 10 μM, 18 hours. In a few lines: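 HUVECs (2.3 × 10⁴) were seeded on Matrigel-precoated wells in complete HUVEC medium containing test compound or DMSO control and grown for 18 h. Polygons were counted from phase-contrast images, 2–4 pictures from each of 3–6 wells. Counts were compared with DMSO-only wells by one-way ANOVA with Dunnett's post-hoc test.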

Experiment [2] deals with T1, EphA4 (Mus musculus, UniProt Q03137). In words: EphA4 AP binding to immobilized KYL peptide. The settings on record: for (% Inhib.) EphA4 KYL: screen, compounds at 10 μM; for inhibition at 10 µM: read-out: (% Inhib.) EphA4 KYL. In a few lines:
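Biotinylated KYL peptide (biotin on the lysine of a C-terminal GSGSK linker) was captured on streptavidin-coated wells, with coating in borate buffer pH 8.7. Test compound (10 μM in 1% DMSO for screening; varied concentrations for confirmation) was added with ~0.35 nM mouse EphA4 ectodomain–AP from NIH3T3 supernatant in TBST. Bound AP was read at 405 nm with 1 mg/ml p-nitrophenylphosphate in SEAP buffer pH 9.8, minus AP-only background. Percent inhibition was taken relative to no-compound wells.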

Experiment [3] concerns the target EphA2 (Homo sapiens, UniProt P29317). In words: Ephrin-A1 Fc-induced EphA2 phosphorylation in HUVECs. The experiment is classed as cell-based. The note with it: at 50 μM. An outline of the steps: (§1)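 HUVECs were serum-starved 1–2 h and preincubated 15 min with 50 μM test compound (DMSO ≤0.4% final). They were then stimulated 20 min with 0.25 μg/mL ephrin-A1 Fc plus 1.5 μg/mL ephrin-B2 Fc (preclustered with 3-fold anti-Fc), or Fc, with compound present. Lysates were made in modified RIPA with NaF and pervanadate. EphA2 (1 μg antibody) and EphB4 (20 μg antibody) immunoprecipitates were immunoblotted for phosphotyrosine; lysates were probed for receptors and β-actin.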

For experiment [4], the system named is EphB6. In words: ELISA, ephrin-B2 AP binding to immobilized EphB6 Fc. The note with it: at 100 μM. In a few lines:
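Eph receptor Fc fusions were immobilized at 1 μg/ml in TBST on protein A-coated wells. Diluted ephrin AP fusion supernatant from transiently transfected HEK293 cells was added for 2 h with or without test compound; for IC50 it was at approximately 0.01 nM. Bound AP was read with p-nitrophenylphosphate, minus Fc-only background. IC50 came from a variable-slope log(inhibitor)–response fit, bottom constrained to 0.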
Background: ELISA stands for enzyme-linked immunosorbent assay.

Experiment [5] addresses EphA2 (Mus musculus, UniProt Q03145). In words: ELISA, ephrin-A5 AP binding to immobilized EphA2 Fc. The note with it: read-out: IC50 ± SE EphA2 ephrin-A5.
Experiment [6] concerns the target T2, EphB4 (Homo sapiens, UniProt P54760).
T2 sequence (P54760 16-987): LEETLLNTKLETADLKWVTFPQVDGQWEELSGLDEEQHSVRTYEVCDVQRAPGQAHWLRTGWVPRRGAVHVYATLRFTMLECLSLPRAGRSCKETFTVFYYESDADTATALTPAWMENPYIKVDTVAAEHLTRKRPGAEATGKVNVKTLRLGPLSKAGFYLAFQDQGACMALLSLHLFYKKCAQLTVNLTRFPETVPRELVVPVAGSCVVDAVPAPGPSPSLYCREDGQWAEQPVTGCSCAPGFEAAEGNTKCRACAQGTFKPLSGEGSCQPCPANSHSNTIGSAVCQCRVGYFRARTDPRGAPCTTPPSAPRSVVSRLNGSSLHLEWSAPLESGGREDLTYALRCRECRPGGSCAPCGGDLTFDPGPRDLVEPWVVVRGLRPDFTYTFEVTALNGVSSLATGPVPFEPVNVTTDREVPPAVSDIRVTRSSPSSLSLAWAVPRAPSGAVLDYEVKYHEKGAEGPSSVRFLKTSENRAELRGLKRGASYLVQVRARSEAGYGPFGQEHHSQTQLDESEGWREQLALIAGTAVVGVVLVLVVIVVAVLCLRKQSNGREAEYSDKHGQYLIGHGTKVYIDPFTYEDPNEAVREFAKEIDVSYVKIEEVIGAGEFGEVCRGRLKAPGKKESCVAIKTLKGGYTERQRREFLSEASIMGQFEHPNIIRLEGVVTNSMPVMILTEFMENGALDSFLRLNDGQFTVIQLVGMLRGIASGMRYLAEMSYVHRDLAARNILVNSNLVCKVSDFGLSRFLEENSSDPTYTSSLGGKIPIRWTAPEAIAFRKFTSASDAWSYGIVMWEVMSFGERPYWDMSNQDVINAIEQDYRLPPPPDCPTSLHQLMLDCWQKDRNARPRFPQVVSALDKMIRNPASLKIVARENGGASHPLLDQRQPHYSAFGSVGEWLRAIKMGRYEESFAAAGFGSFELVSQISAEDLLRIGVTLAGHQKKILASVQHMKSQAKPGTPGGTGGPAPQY
In words: Ephrin-B2 Fc-induced EphB4 phosphorylation in HUVECs. The experiment is classed as cell-based. The settings on record: at 50 μM. In a few lines:
as §1

Experiment [7] has as its system Eph receptors. In words: ELISA, ephrin binding to panel of EphA and EphB receptors. The settings on record: at 100 μM.
Experiment [8] concerns the target T1, EphA4. Description: ELISA, ephrin-A5 AP binding to immobilized EphA4 Fc. In a few lines: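 Mouse EphA4 Fc was captured at 1 μg/ml on protein A wells. Ephrin-A5 AP (~0.01 nM for IC50) from HEK293 supernatant was added with test compound for 2 h in TBST and read with p-nitrophenylphosphate, minus Fc-only background. For reversibility, compound was incubated 2 h, washed 30 min, then ephrin-A5 AP added for 1 h. For mode of inhibition, ephrin-A5 AP was titrated per compound concentration and fitted one-site; Ki came from KD/Bmax versus inhibitor regression.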

The target of experiment [9] is T3, EphB4 (Mus musculus, UniProt P54761).
T3 sequence (P54761 16-539): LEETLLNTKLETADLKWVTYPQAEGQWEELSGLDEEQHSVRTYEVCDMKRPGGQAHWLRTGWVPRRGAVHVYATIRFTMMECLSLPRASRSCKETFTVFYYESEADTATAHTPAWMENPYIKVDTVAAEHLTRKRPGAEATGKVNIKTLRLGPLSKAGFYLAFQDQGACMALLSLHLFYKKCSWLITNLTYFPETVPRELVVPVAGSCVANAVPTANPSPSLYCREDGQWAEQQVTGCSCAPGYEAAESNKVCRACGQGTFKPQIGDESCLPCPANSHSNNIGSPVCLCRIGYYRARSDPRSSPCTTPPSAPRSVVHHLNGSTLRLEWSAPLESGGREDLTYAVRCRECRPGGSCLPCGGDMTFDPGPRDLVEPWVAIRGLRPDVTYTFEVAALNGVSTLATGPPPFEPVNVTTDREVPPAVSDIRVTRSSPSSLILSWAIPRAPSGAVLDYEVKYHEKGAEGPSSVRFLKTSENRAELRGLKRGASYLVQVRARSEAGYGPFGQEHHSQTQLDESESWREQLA
In words: ELISA, ephrin-B2 AP binding to immobilized EphB4 Fc. The settings on record: for IC50: read-out: IC50 ± SE EphB4 ephrin-B2.

[10] abbreviates: read-out: IC50 ± SE EphA4 ephrin-A5.

Bounds are passed on as bounds.

T1 sequence (Q03137 20-547 limits assumed): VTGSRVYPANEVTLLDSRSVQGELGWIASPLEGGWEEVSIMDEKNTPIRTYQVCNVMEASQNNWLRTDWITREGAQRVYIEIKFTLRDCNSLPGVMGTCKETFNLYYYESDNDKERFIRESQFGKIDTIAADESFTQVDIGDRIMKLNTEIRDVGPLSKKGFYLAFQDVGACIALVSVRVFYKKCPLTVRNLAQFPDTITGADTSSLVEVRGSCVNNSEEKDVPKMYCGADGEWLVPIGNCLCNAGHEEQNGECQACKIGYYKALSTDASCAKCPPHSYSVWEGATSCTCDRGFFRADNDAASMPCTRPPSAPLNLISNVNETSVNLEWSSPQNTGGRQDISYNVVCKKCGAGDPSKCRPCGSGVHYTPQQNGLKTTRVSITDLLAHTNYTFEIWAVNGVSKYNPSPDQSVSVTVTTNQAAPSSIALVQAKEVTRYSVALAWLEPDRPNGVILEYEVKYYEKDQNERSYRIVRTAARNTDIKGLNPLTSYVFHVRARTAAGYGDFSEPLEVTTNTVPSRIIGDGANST
Sequence of EphA2 (Mus musculus, UniProt Q03145) (Q03145 26-538): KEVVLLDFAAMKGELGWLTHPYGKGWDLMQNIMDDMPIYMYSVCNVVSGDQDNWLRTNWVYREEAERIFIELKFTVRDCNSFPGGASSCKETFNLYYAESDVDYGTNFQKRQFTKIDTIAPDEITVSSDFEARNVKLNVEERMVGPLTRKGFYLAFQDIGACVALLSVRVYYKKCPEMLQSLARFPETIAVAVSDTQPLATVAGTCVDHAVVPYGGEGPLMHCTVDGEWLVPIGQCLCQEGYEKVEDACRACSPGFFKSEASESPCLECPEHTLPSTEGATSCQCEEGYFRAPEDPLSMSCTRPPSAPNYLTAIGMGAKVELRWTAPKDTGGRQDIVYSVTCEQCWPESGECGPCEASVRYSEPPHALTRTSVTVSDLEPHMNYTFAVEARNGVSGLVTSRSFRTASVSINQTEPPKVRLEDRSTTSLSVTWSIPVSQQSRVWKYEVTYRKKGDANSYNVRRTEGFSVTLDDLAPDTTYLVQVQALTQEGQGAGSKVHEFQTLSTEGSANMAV
Sequence of EphA2 (Homo sapiens, UniProt P29317) (P29317 24-976): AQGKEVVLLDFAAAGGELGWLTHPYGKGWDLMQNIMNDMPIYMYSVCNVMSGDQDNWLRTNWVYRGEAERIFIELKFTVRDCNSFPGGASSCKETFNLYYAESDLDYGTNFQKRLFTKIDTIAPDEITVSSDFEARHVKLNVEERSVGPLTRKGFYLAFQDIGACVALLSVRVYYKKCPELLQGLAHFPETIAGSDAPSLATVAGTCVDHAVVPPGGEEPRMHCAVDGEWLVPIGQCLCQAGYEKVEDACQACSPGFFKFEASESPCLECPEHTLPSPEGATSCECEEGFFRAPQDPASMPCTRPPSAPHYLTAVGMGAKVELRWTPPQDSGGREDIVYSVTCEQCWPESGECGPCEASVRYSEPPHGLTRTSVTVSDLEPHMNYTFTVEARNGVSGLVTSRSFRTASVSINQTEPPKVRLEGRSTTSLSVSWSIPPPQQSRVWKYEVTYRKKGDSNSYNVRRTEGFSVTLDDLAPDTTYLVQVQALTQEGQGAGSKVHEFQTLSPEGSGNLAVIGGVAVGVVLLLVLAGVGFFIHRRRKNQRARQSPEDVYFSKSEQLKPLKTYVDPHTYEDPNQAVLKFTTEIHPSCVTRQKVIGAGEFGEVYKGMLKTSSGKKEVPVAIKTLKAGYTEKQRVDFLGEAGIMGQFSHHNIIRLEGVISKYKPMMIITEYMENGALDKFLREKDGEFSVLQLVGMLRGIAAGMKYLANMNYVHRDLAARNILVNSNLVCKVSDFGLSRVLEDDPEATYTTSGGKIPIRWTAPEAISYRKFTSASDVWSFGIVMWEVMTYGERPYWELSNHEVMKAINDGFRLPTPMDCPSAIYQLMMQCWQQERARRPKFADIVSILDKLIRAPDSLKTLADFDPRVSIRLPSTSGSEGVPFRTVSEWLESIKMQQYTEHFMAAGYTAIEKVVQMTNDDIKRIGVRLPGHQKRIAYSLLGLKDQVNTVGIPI

A word on the IC50: it is the concentration at which inhibition is half-maximal. On to epigallocatechin-3-gallate [EGCG], for which the capillary-like tube formation result in experiment [1] is reported as “significantly inhibits”. Moreover, the IC50 is 15 ± 1.8 µM in experiment [2] (read-out: IC50 ± SE EphA4 KYL), greater than 200 µM in experiment [5], greater than 200 µM in [8] (setting [10]) and greater than 200 µM in experiment [9]. In addition, the “(% Inhib.) EphA4 KYL” value in experiment [2] is on record as less than 40%. For the same compound, the “EphA2 phosphorylation in HUVECs” value in experiment [3] is listed as “does not strongly inhibit”. Also, the “inhibition of ephrin binding to EphB6” value in experiment [4] was “not detectably inhibited”. Besides, the “EphB4 phosphorylation in HUVECs” value in experiment [6] is reported as “does not strongly inhibit”. In addition, the “inhibition of ephrin binding to many Eph receptors” value in experiment [7] is 10–30%. Moreover, in experiment [8] (at 200 μM), the “inhibition of ephrin-A5 binding to EphA4” value is on record as ~ 25%. For the same compound, the “inhibition of ephrin binding to EphB4” value in [9] (at 100 μM) is reported as “not detectably inhibited”.
In the case of `O=c1c(O)cc([C@H]2Oc3cc(O)cc(O)c3C[C@H]2O)cc2c([C@H]3Oc4cc(O)cc(O)c4C[C@H]3O)cc(O)c(O)c12` [theaflavin], the inhibition at 10 µM in experiment [2] was less than 40%.
In the case of “theaflavin-3,3′-digallate [theaflavin-3,3′-digallate]”, the “(% Inhib.) EphA4 KYL” value in [2] is 65%.
As to `Oc1cc(O)c2c(c1)O[C@H](c1cc(O)c(O)c(O)c1)[C@H](O)C2` [epigallotechin, epigallocatechin], the IC50 in experiment [2] is 44 ± 13 µM; in experiment [8], greater than 200 µM. The inhibition at 10 µM in experiment [2] is less than 40%.
`O=C(O[C@@H]1Cc2c(O)cc(O)cc2O[C@@H]1c1cc(O)c(O)c(O)c1-c1c([C@H]2Oc3cc(O)cc(O)c3C[C@H]2O)cc(O)c(O)c1O)c1cc(O)c(O)c(O)c1` [2′,2′-bisepigallocatechin monogallate]: the inhibition at 10 µM in [2] came to 80%.
Turning to `O=C(O)c1cc(O)c(=O)c2c(O)c(O)cc([C@H]3Oc4cc(O)cc(O)c4C[C@@H]3O)c2c1` [theaflavic acid], in experiment [2], the “(% Inhib.) EphA4 KYL” value is “less than 40%”.
Same read-out and setting: then `O=C(O)c1cc(O)c(=O)c2c(O)c(O)cc([C@H]3Oc4cc(O)cc(O)c4C[C@H]3O)c2c1` [epitheaflavic acid], with “less than 40%”; and `O=C(O[C@@H]1Cc2c(O)cc(O)cc2O[C@@H]1c1cc(O)c(O)c(O)c1-c1c([C@H]2Oc3cc(O)cc(O)c3C[C@H]2OC(=O)c2cc(O)c(O)c(O)c2)cc(O)c(O)c1O)c1cc(O)c(O)c(O)c1` [2′,2‴-bisepigallocatechin digallate], with 76%.
Take `O=C(O[C@@H]1Cc2c(O)cc(O)cc2O[C@@H]1c1ccc(O)c(O)c1)c1cc(O)c(O)c(O)c1` [epicatechin-3-monogallate, epicatechin-3-gallate]: the IC50 in experiment [2] (read-out: IC50 ± SE EphA4 KYL) was 50 ± 6 µM; in experiment [5] it was greater than 200 µM; in experiment [8] (setting [10]), greater than 200 µM; in [9] it was greater than 200 µM. The “(% Inhib.) EphA4 KYL” value in experiment [2] is recorded as less than 40%.
For `Oc1cc(O)c2c(c1)O[C@H](c1ccc(O)c(O)c1)[C@H](O)C2` [epicatechin], in experiment [2], the IC50 amounted to 190 ± 1.5 µM and the inhibition at 10 µM is less than 40%. Also, the IC50 in [8] was greater than 200 µM.

For the origin of these results see paper PMC3677025 (Pharmacological research : the official journal of the …, 2012).
